Calls of active or inactive are those of the source. The rule behind the calls is not given here.
Columns and labels:
[1] = molecular target: T1, Transient receptor potential cation channel subfamily A member 1 (Homo sapiens, UniProt O75762); test: Modulating activity at human TRPA1 expressed in HEK293 cells assessed as desensitization of CA-induced increase in Ca2+ influx at 10 uM measured within 10 mins by Fluo-4-AM dye based fluorescence assay; assay type: cell-based
Procedure, shortened: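 hTRPA1-HEK293 cells with Fluo-4AM. Real-time fluorescence recorded for 10 min after compound addition (10 µM), followed by challenge with cinnamaldehyde (30 µM) to assess desensitization of the agonist response.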

[2] = molecular target: T1, Transient receptor potential cation channel subfamily A member 1; test: Agonist activity at human TRPA1 expressed in HEK293 cells assessed as increase in calcium influx by Fluo-4-AM dye based fluorescence assay; assay type: cell-based; conditions: read-out: EC50
Procedure, shortened: (§1)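 Stably transfected hTRPA1- or hTRPM8-HEK293 cells on poly-D-lysine plates for 48 h, loaded with Fluo-4AM (2 µM, 45 min, dark, room temperature), in isotonic HEPES buffer pH 7.4. FlexStation 240 s run: 20 s baseline, compound added, calcimycin added at 180 s. ΔRFU expressed as % calcimycin, DMSO-subtracted. Screening N = 3. Dose-response curves fitted for logEC50 (N = 3 in duplicate or triplicate).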

[3] = Dissociation constant, pKa of the compound at pH 7.4; assay type: physicochemical
[4] = molecular target: T1, Transient receptor potential cation channel subfamily A member 1; test: Irreversible desensitizing activity at human TRPA1 expressed in HEK293 cells assessed as CA-induced increase in Ca2+ influx at >30 uM pretreated with compound followed by drug wash-out and CA challenge by Fluo-4-AM dye based fluorescence assay; assay type: cell-based
Procedure, shortened: (§2)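 hTRPA1-HEK293 cells loaded with Fluo-4AM were pre-incubated with compound, then washed and resuspended in fresh assay buffer. The response to cinnamaldehyde (30 µM) was then measured by FlexStation calcium fluorescence.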

Cavia porcellus = species: Cavia porcellus; test: Agonist activity at TRPA1 in Dunkin-Hartley guinea pig vagus nerve assessed as activation of vagus nerve by measuring depolarization at 100 uM […]
Procedure, shortened: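 Isolated vagus nerves from male Dunkin-Hartley guinea pigs (300-400 g, eight animals). Compound DMSO stocks diluted 1000× in Krebs-Henseleit buffer. Viability checked with capsaicin (1 µM) at the start and acrolein (300 µM) at the end. Single non-cumulative concentrations applied for 2 min each, with KH wash to baseline between them. DMSO vehicle run alike. Depolarization recorded in mV.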

[5] = molecular target: T1, Transient receptor potential cation channel subfamily A member 1; test: Reversible desensitizing activity at human TRPA1 expressed in HEK293 cells assessed as CA-induced increase in Ca2+ influx upto 10 uM pretreated with compound followed by drug wash-out and CA challenge by Fluo-4-AM dye based fluorescence assay; assay type: cell-based; procedure, shortened: as §2
[6] = molecular target: T1, Transient receptor potential cation channel subfamily A member 1; test: Antagonist activity at human TRPA1 expressed in HEK293 cells assessed as inhibition of CA-induced increase in calcium influx incubated for 10 mins prior to CA addition by Fluo-4-AM dye based fluorescence assayy; assay type: cell-based
[7] = molecular target: T1, Transient receptor potential cation channel subfamily A member 1; test: Agonist activity at human TRPA1 expressed in HEK293 cells assessed as increase in calcium influx at 30 uM by Fluo-4-AM dye based fluorescence assay relative to calcimycin; assay type: cell-based; procedure, shortened: as §1
[8] = molecular target: T2, Transient receptor potential cation channel subfamily M member 8 (Homo sapiens, UniProt Q7Z2W7); test: Antagonist activity at human TRPM8 expressed in HEK293 cells assessed as increase in calcium influx at 100 uM incubated for 10 mins prior to WS5 challenge by Fluo-4-AM dye based fluorescence assay relative to WS5; assay type: cell-based; set-up: scale not given: the % may be the effect or the level left
Procedure, shortened: (§3)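 hTRPM8-HEK293 cells loaded with Fluo-4AM (2 µM, 45 min). Test compound pre-incubated 10 min before WS5 standard agonist. FlexStation fluorescence at 485/538 nm. ΔRFU given as % of WS5 response after DMSO vehicle subtraction. N = 3. IC50 from dose-response curves.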
Target sequence in this assay (Q7Z2W7 whole entry, looked up): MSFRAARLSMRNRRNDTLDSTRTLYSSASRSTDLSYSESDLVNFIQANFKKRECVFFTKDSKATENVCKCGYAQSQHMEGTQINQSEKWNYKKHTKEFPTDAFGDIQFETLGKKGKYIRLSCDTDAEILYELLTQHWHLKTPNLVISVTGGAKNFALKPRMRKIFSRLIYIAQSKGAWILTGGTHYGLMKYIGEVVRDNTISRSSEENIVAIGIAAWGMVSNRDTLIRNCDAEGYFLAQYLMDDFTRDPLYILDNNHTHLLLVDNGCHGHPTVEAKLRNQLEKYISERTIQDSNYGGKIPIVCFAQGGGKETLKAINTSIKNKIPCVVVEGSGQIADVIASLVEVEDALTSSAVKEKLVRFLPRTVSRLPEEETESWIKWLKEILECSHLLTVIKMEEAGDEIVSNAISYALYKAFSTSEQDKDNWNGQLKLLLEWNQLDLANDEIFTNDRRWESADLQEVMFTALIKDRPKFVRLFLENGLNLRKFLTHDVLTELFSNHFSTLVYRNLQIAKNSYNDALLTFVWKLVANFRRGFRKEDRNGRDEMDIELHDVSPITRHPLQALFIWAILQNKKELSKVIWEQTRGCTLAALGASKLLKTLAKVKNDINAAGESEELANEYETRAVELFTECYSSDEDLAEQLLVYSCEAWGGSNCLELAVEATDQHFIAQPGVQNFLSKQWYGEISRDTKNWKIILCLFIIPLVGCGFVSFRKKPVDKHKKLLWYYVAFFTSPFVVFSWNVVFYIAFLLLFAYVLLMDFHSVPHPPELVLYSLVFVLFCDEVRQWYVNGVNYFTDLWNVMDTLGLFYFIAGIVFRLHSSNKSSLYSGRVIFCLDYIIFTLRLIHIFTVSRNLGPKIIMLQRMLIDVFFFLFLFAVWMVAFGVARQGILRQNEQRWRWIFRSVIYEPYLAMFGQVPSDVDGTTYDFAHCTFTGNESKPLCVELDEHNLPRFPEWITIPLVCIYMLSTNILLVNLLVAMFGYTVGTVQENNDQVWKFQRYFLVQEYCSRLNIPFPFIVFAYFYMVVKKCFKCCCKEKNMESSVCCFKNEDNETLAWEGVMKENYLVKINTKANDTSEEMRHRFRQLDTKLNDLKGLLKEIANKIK

[9] = molecular target: T2, Transient receptor potential cation channel subfamily M member 8; test: Agonist activity at human TRPM8 expressed in HEK293 cells assessed as increase in calcium influx at 100 uM by Fluo-4-AM dye based fluorescence assay relative to calcimycin; assay type: cell-based; procedure, shortened: as §1
Target sequence in this assay (Q7Z2W7 whole entry, looked up): as above

[10] = molecular target: T2, Transient receptor potential cation channel subfamily M member 8; test: Agonist activity at human TRPM8 expressed in HEK293 cells assessed as increase in calcium influx at 30 uM by Fluo-4-AM dye based fluorescence assay relative to calcimycin; assay type: cell-based; procedure, shortened: as §1
Target sequence in this assay (Q7Z2W7 whole entry, looked up): as above

[11] = molecular target: T1, Transient receptor potential cation channel subfamily A member 1; test: Antagonist activity at human TRPA1 expressed in HEK293 cells assessed as increase in calcium influx at 100 uM incubated for 10 mins prior to CA addition by Fluo-4-AM dye based fluorescence assay relative to CA; assay type: cell-based; set-up: scale not given: the % may be the effect or the level left
Procedure, shortened: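 hTRPA1-HEK293 cells loaded with Fluo-4AM (2 µM). Compound pre-incubated 10 min, then cinnamaldehyde standard agonist added. FlexStation read, ex 485/em 538 nm. ΔRFU normalized to the CA response set at 100 % after DMSO vehicle subtraction. N = 3. logIC50 taken from dose-response fits.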

[12] = system: Transient receptor potential cation channel subfamily A member 1 (Homo sapiens), O75762 [F909A]; test: Antagonist activity at human TRPA1 Phe909Ala mutant expressed in HEK293 cells assessed as Ca2+ influx at 100 uM by fluorescence assay; assay type: cell-based
Transient receptor potential cation channel subfamily A member 1 (Homo sapiens), O75762 [F909A], sequence (O75762 whole entry F909A): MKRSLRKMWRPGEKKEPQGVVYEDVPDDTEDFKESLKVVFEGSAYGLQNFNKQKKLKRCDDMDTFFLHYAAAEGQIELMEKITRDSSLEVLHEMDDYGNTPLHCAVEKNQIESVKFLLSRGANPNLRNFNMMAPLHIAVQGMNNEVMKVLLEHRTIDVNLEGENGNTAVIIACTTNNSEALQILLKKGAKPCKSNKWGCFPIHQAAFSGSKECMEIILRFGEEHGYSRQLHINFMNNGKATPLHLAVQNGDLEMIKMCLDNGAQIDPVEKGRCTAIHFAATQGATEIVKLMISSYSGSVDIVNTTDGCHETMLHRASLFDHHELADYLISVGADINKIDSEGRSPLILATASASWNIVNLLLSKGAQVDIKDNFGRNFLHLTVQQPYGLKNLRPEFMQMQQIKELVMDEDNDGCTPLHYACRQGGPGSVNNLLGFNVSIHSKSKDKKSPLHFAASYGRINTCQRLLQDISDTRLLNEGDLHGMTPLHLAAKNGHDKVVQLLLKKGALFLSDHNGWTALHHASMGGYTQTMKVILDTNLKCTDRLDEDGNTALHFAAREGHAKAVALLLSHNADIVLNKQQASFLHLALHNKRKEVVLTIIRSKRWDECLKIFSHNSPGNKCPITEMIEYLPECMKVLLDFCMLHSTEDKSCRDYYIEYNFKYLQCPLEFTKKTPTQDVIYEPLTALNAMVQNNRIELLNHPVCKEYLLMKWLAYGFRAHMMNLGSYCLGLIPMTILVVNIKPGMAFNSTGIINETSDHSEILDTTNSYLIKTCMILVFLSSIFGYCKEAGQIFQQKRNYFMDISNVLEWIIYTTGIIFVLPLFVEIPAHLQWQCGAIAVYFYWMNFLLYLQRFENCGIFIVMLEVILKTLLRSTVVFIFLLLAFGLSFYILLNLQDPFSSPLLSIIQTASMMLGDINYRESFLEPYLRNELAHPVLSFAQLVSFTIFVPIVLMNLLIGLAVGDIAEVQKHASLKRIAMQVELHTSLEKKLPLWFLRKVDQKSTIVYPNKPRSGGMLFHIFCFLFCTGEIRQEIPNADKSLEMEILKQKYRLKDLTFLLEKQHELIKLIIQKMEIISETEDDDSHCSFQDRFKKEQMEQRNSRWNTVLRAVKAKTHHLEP
Procedure, shortened: (§4)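 hTRPA1 F909A or F944A mutant HEK293 stable clones, loaded with Fluo-4AM (2 µM, 45 min, room temperature). Compound pre-incubated 10 min before the standard agonist was added. FlexStation fluorescence (485/538 nm). ΔRFU normalized to the standard agonist response set at 100 %, after DMSO vehicle subtraction.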

[13] = system: Transient receptor potential cation channel subfamily A member 1 (Homo sapiens), O75762 [F944A]; test: Antagonist activity at human TRPA1 Phe944Ala mutant expressed in HEK293 cells assessed as Ca2+ influx at 100 uM by fluorescence assay; assay type: cell-based; procedure, shortened: as §4
Transient receptor potential cation channel subfamily A member 1 (Homo sapiens), O75762 [F944A], sequence (O75762 whole entry F944A): as the sequence (O75762 whole entry F909A) above, with A909F, F944A counted along it

[14] = molecular target: T2, Transient receptor potential cation channel subfamily M member 8; test: Antagonist activity at human TRPM8 expressed in HEK293 cells assessed as inhibition in WS5-induced increase in calcium influx incubated for 10 mins prior to WS5 challenge by Fluo-4-AM dye based fluorescence assay; assay type: cell-based; procedure, shortened: as §3
Target sequence in this assay (Q7Z2W7 whole entry): as the sequence (Q7Z2W7 whole entry, looked up) above

[15] = molecular target: T1, Transient receptor potential cation channel subfamily A member 1; test: Reversible desensitizing activity at human TRPA1 expressed in HEK293 cells assessed as CA-induced increase in Ca2+ influx up to 30 uM pretreated with compound followed by drug wash-out and CA challenge by Fluo-4-AM dye based fluorescence assay; assay type: cell-based; procedure, shortened: as §2
[16] = molecular target: Transient receptor potential cation channel subfamily A member 1 (Mus musculus, UniProt Q8BLA8); test: Agonist activity at mouse TRPA1 expressed in CHO cells assessed as increase in calcium influx by patch clamp electrophysiology method; assay type: cell-based
Transient receptor potential cation channel subfamily A member 1 (Mus musculus, UniProt Q8BLA8), sequence (Q8BLA8 whole entry): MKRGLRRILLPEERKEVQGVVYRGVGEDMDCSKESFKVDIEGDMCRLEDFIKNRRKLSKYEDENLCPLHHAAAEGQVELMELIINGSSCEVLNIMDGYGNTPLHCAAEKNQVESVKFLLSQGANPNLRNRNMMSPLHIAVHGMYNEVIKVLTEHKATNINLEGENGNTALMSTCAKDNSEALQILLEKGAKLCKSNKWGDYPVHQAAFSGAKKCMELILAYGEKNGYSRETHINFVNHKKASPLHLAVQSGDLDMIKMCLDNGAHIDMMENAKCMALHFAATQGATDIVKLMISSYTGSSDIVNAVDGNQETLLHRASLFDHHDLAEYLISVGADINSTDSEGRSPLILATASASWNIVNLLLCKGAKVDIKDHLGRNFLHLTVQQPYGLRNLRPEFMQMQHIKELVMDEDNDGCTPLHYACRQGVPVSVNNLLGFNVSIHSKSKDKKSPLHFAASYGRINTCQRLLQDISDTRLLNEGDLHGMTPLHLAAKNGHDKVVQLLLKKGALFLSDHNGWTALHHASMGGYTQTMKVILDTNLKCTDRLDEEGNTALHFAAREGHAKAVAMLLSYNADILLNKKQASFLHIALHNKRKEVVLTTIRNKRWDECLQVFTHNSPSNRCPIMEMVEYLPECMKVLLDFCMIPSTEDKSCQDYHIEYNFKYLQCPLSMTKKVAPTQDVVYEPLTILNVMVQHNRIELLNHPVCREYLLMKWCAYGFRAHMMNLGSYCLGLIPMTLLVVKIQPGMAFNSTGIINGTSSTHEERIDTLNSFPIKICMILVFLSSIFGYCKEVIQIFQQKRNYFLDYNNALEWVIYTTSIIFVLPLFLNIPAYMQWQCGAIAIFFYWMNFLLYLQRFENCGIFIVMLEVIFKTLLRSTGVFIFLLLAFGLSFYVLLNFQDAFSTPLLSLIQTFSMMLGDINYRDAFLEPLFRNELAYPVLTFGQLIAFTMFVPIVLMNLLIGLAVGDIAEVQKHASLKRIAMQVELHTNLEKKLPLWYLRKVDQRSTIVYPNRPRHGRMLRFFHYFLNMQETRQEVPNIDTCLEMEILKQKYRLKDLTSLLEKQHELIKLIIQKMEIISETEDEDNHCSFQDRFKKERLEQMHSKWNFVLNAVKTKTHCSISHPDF

[17] = system: Transient receptor potential cation channel subfamily A member 1 (Homo sapiens), O75762 [F909A]; test: Agonist activity at human TRPA1 Phe909Ala mutant expressed in HEK293 cells assessed as Ca2+ influx […] fluorescence assay; assay type: cell-based
Procedure, shortened: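 HEK293 cells stably expressing hTRPA1 point mutants (C621A, F909A or F944A), single-cell cloned under G418 selection. Cells plated on poly-D-lysine for 48 h, loaded with Fluo-4AM 2 µM for 45 min at room temperature. FlexStation read (ex 485/em 538 nm): 20 s baseline, compound added, calcimycin added at 180 s. Response expressed as % calcimycin from ΔRFU, vehicle-subtracted, and compared with wild-type hTRPA1 cells.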

[18] = system: Transient receptor potential cation channel subfamily A member 1 (Homo sapiens), O75762 [F909A]; test: Agonist activity at human TRPA1 Phe909Ala mutant expressed in HEK293 cells assessed as Ca2+ influx at 100 uM by fluorescence assay; assay type: cell-based
Procedure, shortened: (§5)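 HEK293 cells stably expressing hTRPA1 point mutants, made by FuGENE 6 transfection, G418 (0.5 mg ml-1) selection and single-cell cloning, grown in DMEM with 25 mM HEPES, 10% FBS and geneticin. Ca2+ influx was read by Fluo dye fluorescence at room temperature, with calcimycin added at the end. Response was ΔRFU as % of calcimycin, with the DMSO vehicle subtracted.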

[19] = system: Transient receptor potential cation channel subfamily A member 1 (Homo sapiens), O75762 [C621A]; test: Agonist activity at human TRPA1 […] mutant expressed in HEK293 cells assessed as Ca2+ influx at 100 uM by fluorescence assay; assay type: cell-based
Transient receptor potential cation channel subfamily A member 1 (Homo sapiens), O75762 [C621A], sequence (O75762 whole entry C621A): as the sequence (O75762 whole entry F909A) above, with C621A, A909F counted along it

[20] = system: Transient receptor potential cation channel subfamily A member 1 (Homo sapiens), O75762 [F944A]; test: Agonist activity at human TRPA1 Phe944Ala mutant expressed in HEK293 cells assessed as Ca2+ influx at 100 uM by fluorescence assay; assay type: cell-based; procedure, shortened: as §5

T1 sequence (O75762 whole entry): as the sequence (O75762 whole entry F909A) above, with A909F counted along it

Row | Compound | Activity [1] | EC50 [2] [µM] | pKa [3] | Activity [4] | IC50 [6] [µM] | Activity [7] [%] | Activity [8] [%] | Activity [9] | Activity [10] | Activity [11] [%] | further results
1 | O=C(/C=C/c1ccc(Cl)cc1)Nc1ccccc1C(=O)O | Active | 10 | 3.4 | Active | 4 | 62 | 40 | inactive | inactive | 7 | Activity (Cavia porcellus): Active; Activity [5]: Active
2 | O=C(NCc1ccc(Cl)cc1)[C@@H]1CCCN1S(=O)(=O)c1ccc(F)cc1 |  |  |  |  | 10 |  |  |  |  |  | Activity [12]: inactive; Activity [13]: inactive
3 | O=C(/C=C/c1ccccc1Cl)Nc1ccccc1C(=O)O | Active | 42 | 3.4 | Active | 11 | 44 | 25 | inactive | inactive | 5 | IC50 [14]: 21 µM; Activity [15]: Active
4 | CN1CCC[C@H]1c1cccnc1 [NICOTINE] |  | 2 |  |  |  |  |  |  |  |  | EC50 [16]: 10 µM; Activity [17]: Active
5 | CC(C)c1ccc(NC(=O)Cn2cnc3c2c(=O)n(C)c(=O)n3C)cc1 |  |  |  |  | 18 |  |  |  |  |  | Activity [12]: Active
6 | O=C(/C=C/c1ccc(F)cc1)Nc1ccccc1C(=O)O | Active | 30 | 3.4 | Active | 26 | 37 | 61 | inactive | inactive | 13 | Activity [15]: Active
7 | CC1CCC(C(C)C)C(O)C1 (stereo not drawn) [MENTHOL] |  | 30 |  |  |  |  |  |  |  |  | Activity [18]: inactive; EC50 [16]: 95 µM; Activity [19]: inactive; Activity [20]: inactive

Source: ChEMBL document CHEMBL4346663, “N-Cinnamoylanthranilates as human TRPA1 modulators: Structure-activity relationships and channel binding sites” (Eur J Med Chem, 2019)
